In ChEMBL document CHEMBL1275447 (Antimicrob Agents Chemother, 2008):
≈ marks a conversion by molar mass, not a printed value. Calls of active or inactive are those of the source. No cut-off for these calls is given here.

Tests used:
[1] = system: Pseudomonas aeruginosa; test: Antibacterial activity against Pseudomonas aeruginosa isolate 1055 by microdilution method; assay type: functional
[2] = system: Pseudomonas aeruginosa; test: Antibacterial activity against Pseudomonas aeruginosa isolate 1005 by microdilution method; assay type: functional
Procedure, shortened: (§1)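 CLSI broth microdilution in cation-adjusted Mueller-Hinton broth (20–25 mg/liter Ca, 10–12.5 mg/liter Mg). Standard inoculum 10⁵ CFU/ml, incubated in ambient air. Clinical hospital isolates.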

[3] = system: Pseudomonas aeruginosa; test: Antibacterial activity against Pseudomonas aeruginosa isolate 906 by microdilution method; assay type: functional
[4] = system: Pseudomonas aeruginosa; test: Antibacterial activity against Pseudomonas aeruginosa isolate 931 by microdilution method; assay type: functional; procedure, shortened: as §1
[5] = system: Pseudomonas aeruginosa; test: Antibacterial activity against Pseudomonas aeruginosa isolate 927 by microdilution method; assay type: functional
[6] = system: Pseudomonas aeruginosa; test: Antibacterial activity against Pseudomonas aeruginosa isolate 968 by microdilution method; assay type: functional
[7] = fT>MIC in human infected with Pseudomonas aeruginosa isolate 886 at 500 mg administered as 1 hr infusion; assay type: functional
[8] = fT>MIC in human infected with Pseudomonas aeruginosa isolate 1055 at 500 mg administered as 1 hr infusion; assay type: functional
[9] = fT>MIC in human infected with Pseudomonas aeruginosa isolate 1062 at 500 mg administered as 1 hr infusion; assay type: functional
[10] = fT>MIC in human infected with Pseudomonas aeruginosa isolate 935 at 500 mg administered as 1 hr infusion; assay type: functional
[11] = fT>MIC in human infected with Pseudomonas aeruginosa isolate 1005 at 500 mg administered as 1 hr infusion; assay type: functional
[12] = fT>MIC in human infected with Pseudomonas aeruginosa isolate 1082 at 500 mg administered as 1 hr infusion; assay type: functional
[13] = fT>MIC in human infected with Pseudomonas aeruginosa isolate 931 at 500 mg administered as 1 hr infusion; assay type: functional
[14] = fT>MIC in human infected with Pseudomonas aeruginosa isolate 993 at 500 mg administered as 4 hr infusion; assay type: functional
[15] = fT>MIC in human infected with Pseudomonas aeruginosa isolate 1029 at 500 mg administered as 4 hr infusion; assay type: functional
[16] = fT>MIC in human infected with Pseudomonas aeruginosa isolate 1055 at 500 mg administered as 4 hr infusion; assay type: functional
[17] = fT>MIC in human infected with Pseudomonas aeruginosa isolate 1062 at 500 mg administered as 4 hr infusion; assay type: functional
[18] = fT>MIC in human infected with Pseudomonas aeruginosa isolate 935 at 500 mg administered as 4 hr infusion; assay type: functional
[19] = fT>MIC in human infected with Pseudomonas aeruginosa isolate 979 at 500 mg administered as 4 hr infusion; assay type: functional
[20] = fT>MIC in human infected with Pseudomonas aeruginosa isolate 1058 at 500 mg administered as 4 hr infusion; assay type: functional
[21] = fT>MIC in human infected with Pseudomonas aeruginosa isolate 1050 at 500 mg administered as 4 hr infusion; assay type: functional
[22] = fT>MIC in human infected with Pseudomonas aeruginosa isolate 927 at 500 mg administered as 4 hr infusion; assay type: functional
[23] = fT>MIC in neutropenic mouse infected with Pseudomonas aeruginosa isolate 1005 at 500 mg administered as 1 hr infusion; assay type: functional
[24] = fT>MIC in neutropenic mouse infected with Pseudomonas aeruginosa isolate 1055 at 500 mg administered as 4 hr infusion; assay type: functional
Procedure, shortened: (§2)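 Mouse fT>MIC was modelled with first-order one-compartment serum PK and 25.2% binding. Mice were neutropenic (cyclophosphamide) with uranyl nitrate renal impairment. Subcutaneous doses were 5.5, 2.25, 4.5, 4.5, 4.5, 4.5, 0.75, 0.375 mg/kg at 0, 0.5, 1.5, 2.5, 3.5, 4.5, 6, 7.5 h per 8-h interval over 24 h.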

[25] = fT>MIC in neutropenic mouse infected with Pseudomonas aeruginosa isolate 1082 at 500 mg administered as 4 hr infusion; assay type: functional; procedure, shortened: as §2
[26] = fT>MIC in neutropenic mouse infected with Pseudomonas aeruginosa isolate 906 at 500 mg administered as 4 hr infusion; assay type: functional; procedure, shortened: as §2
[27] = fT>MIC in neutropenic mouse infected with Pseudomonas aeruginosa isolate 944 at 500 mg administered as 4 hr infusion; assay type: functional; procedure, shortened: as §2
[28] = fT>MIC in neutropenic mouse infected with Pseudomonas aeruginosa isolate 896 at 500 mg administered as 4 hr infusion; assay type: functional; procedure, shortened: as §2
[29] = fT>MIC in neutropenic mouse infected with Pseudomonas aeruginosa isolate 988 at 500 mg administered as 4 hr infusion; assay type: functional; procedure, shortened: as §2
[30] = fT>MIC in neutropenic mouse infected with Pseudomonas aeruginosa isolate 927 at 500 mg administered as 4 hr infusion; assay type: functional; procedure, shortened: as §2
[31] = Cmax in Pseudomonas aeruginosa ATCC 27853 infected neutropenic ICR mouse at 50 mg/kg, sc administered as single dose 2 hrs postinfection by HPLC; assay type: ADME, organism-based; set-up: dose 50 mg/kg, route subcutaneous; conditions: in vivo
Procedure, shortened: (§3)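 Neutropenic mice (cyclophosphamide ip 150 and 100 mg/kg, 4 and 1 days before inoculation) with uranyl nitrate 5 mg/kg ip 3 days before, for renal impairment. Thigh infection with ATCC 27853 at 10⁶ CFU/ml, 0.1 ml per thigh. Single sc doses 2 h later. Intracardiac blood from 6–12 mice per time point, eight time points over 4 h. Serum assayed by HPLC (linear 0.5–40 μg/ml). One-compartment first-order fit.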

[32] = Tmax in Pseudomonas aeruginosa ATCC 27853 infected neutropenic ICR mouse at 150 mg/kg, sc administered as single dose 2 hrs postinfection by HPLC; assay type: ADME, organism-based; set-up: dose 150 mg/kg, route subcutaneous; conditions: in vivo; procedure, shortened: as §3
[33] = Elimination rate constant in Pseudomonas aeruginosa ATCC 27853 infected neutropenic ICR mouse at 10 mg/kg, sc administered as single dose 2 hrs postinfection; assay type: ADME, organism-based; set-up: dose 10 mg/kg, route subcutaneous; conditions: in vivo; procedure, shortened: as §3
[34] = Elimination rate constant in Pseudomonas aeruginosa ATCC 27853 infected neutropenic ICR mouse at 50 mg/kg, sc administered as single dose 2 hrs postinfection; assay type: ADME, organism-based; set-up: dose 50 mg/kg, route subcutaneous; conditions: in vivo; procedure, shortened: as §3
[35] = Half-life in Pseudomonas aeruginosa ATCC 27853 infected neutropenic ICR mouse at 50 mg/kg, sc administered as single dose 2 hrs postinfection; assay type: ADME, organism-based; set-up: dose 50 mg/kg, route subcutaneous; conditions: in vivo; procedure, shortened: as §3
[36] = Clearance in Pseudomonas aeruginosa ATCC 27853 infected neutropenic ICR mouse at 150 mg/kg, sc administered as single dose 2 hrs postinfection; assay type: ADME, organism-based; set-up: dose 150 mg/kg, route subcutaneous; conditions: in vivo; procedure, shortened: as §3
[37] = AUC in Pseudomonas aeruginosa ATCC 27853 infected neutropenic ICR mouse at 500 mg administered as 1 hr infusion; assay type: ADME, organism-based; conditions: plasma, iv
[38] = system: Pseudomonas aeruginosa; test: Antibacterial activity against Pseudomonas aeruginosa isolate 931 by fractionation study; assay type: functional
[39] = system: Pseudomonas aeruginosa; test: Antibacterial activity against Pseudomonas aeruginosa isolate 1060 by fractionation study; assay type: functional
[40] = system: Pseudomonas aeruginosa; test: Antibacterial activity against Pseudomonas aeruginosa at 2 times MIC; assay type: functional, organism-based
Procedure, shortened: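 Time-kill in cation-adjusted Mueller-Hinton broth. Inoculum from overnight culture set to 0.5 McFarland, final 10⁶ CFU/ml, 37°C in ambient air for 24 h. 1×, 2× and 7× MIC plus drug-free controls. Samples taken at 0, 2, 4, 6, 12 and 24 h and plated on sheep blood agar. Detection limit 10² CFU/ml.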

Compound `C[C@@H](O)[C@H]1C(=O)N2C(C(=O)O)=C(S[C@@H]3CN[C@H](CNS(N)(=O)=O)C3)[C@H](C)[C@H]12` [DORIPENEM] has an MIC [1] of 0.5 µg/mL (≈ 1.19 µM), an MIC [2] of 1 µg/mL (≈ 2.38 µM) and an MIC [3] of 2 µg/mL (≈ 4.76 µM). The MIC [4] was 4 µg/mL (≈ 9.51 µM), the MIC [5] was 16 µg/mL (≈ 38 µM) and the MIC [6] was 16 µg/mL (≈ 38 µM). For the same compound, the “fT>MIC” value [7] was 90%, the “fT>MIC” value [8] was 72.5% and the “fT>MIC” value [9] was 72.5%. For the same compound, the “fT>MIC” value [10] was 55%, the “fT>MIC” value [11] was 55% and the “fT>MIC” value [12] was 55%. For the same compound, the “fT>MIC” value [13] was 27.5%, the “fT>MIC” value [14] was 100% and the “fT>MIC” value [15] was 100%. For the same compound, the fT>MIC [16] was 95%, the fT>MIC [17] was 95% and the fT>MIC [18] was 80%. The fT>MIC [19] was 65%, the fT>MIC [20] was 65% and the fT>MIC [21] was 55%. The fT>MIC [22] was 0%, the fT>MIC [23] was 55% and the “fT>MIC” value [24] was 95%. For the same compound, the “fT>MIC” value [25] was 82.5%, the “fT>MIC” value [26] was 70% and the “fT>MIC” value [27] was 52.5%. For the same compound, the “fT>MIC” value [28] was 0%, the “fT>MIC” value [29] was 0% and the “fT>MIC” value [30] was 0%. The Cmax [31] was 59.7 µg/mL, the Tmax [32] was 13.2 min and the k el at 2 h [33] was 0.000467 s⁻¹. It also gave a k el at 2 h [34] of 0.000567 s⁻¹, a half-life [35] of 20.4 min and a CL/F [36] of 14.2 mL/min/kg. The AUC at 1 h [37] was 37600 ng·h/mL, the MIC [38] was 3 µg/mL (≈ 7.13 µM) and the MIC [39] was 2.75 µg/mL (≈ 6.54 µM). The Activity [40] was “inactive”.
